Measured values: ChEMBL document CHEMBL3120060, “Synthesis, in vitro anticancer evaluation and in silico studies of novel imidazo[2,1-b]thiazole derivatives bearing pyrazole moieties” (2014)

Tests used:
Assay type in all cases: functional
SF-539 = test: Cytotoxicity against human SF539 cells assessed as cell growth at 10 uM after 48 hrs by SRB assay; settings: SF-539, 48 h, read-out: Activity
Summary of the method: (§1)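 NCI-60 single-dose screen. Cell lines grown in RPMI 1640 with 5% FBS and 2 mM L-glutamine, plated at 5000–40,000 cells/well according to doubling time, then preincubated 24 h at 37 °C in 5% CO2. Compounds dissolved in DMSO, tested at 10^-5 M for 48 h. Adherent cells fixed with cold TCA (10% final) and stained with 0.4% SRB in 1% acetic acid. Growth expressed as percent of untreated control.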

SF-268 = test: Cytotoxicity against human SF268 cells assessed as cell growth at 10 uM after 48 hrs by SRB assay; settings: SF-268, 48 h, read-out: Activity; summary of the method: as §1
SW-620 = test: Cytotoxicity against human SW620 cells assessed as cell growth at 10 uM after 48 hrs by SRB assay; settings: SW-620, 48 h, read-out: Activity
Summary of the method: (§2)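 NCI-60 single-dose screen at 10^-5 M. Adherent lines are grown in RPMI 1640 with 5% FBS and 2 mM L-glutamine, seeded at 5000–40,000 cells/well by doubling time, and preincubated 24 h at 37 °C in 5% CO2. Drug is added from DMSO stock diluted in medium, then 48 h. Cells are fixed in cold TCA (final 10%) for 60 min and stained with 0.4% SRB in 1% acetic acid. Growth is expressed as % of untreated control using time-zero plates.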

KM12 = test: Cytotoxicity against human KM12 cells assessed as cell growth at 10 uM after 48 hrs by SRB assay; settings: KM12, 48 h, read-out: Activity; summary of the method: as §1
HCT-116 = test: Cytotoxicity against human HCT116 cells assessed as cell growth at 10 uM after 48 hrs by SRB assay; settings: HCT-116, 48 h, read-out: Activity; summary of the method: as §1
HCC 2998 = test: Cytotoxicity against human HCC2998 cells assessed as cell growth at 10 uM after 48 hrs by SRB assay; settings: HCC 2998, 48 h, read-out: Activity; summary of the method: as §1
NCI-H522 = test: Cytotoxicity against human NCI-H522 cells assessed as cell growth at 10 uM after 48 hrs by SRB assay; settings: NCI-H522, 48 h, read-out: Activity; summary of the method: as §1
NCI-H226 = test: Cytotoxicity against human NCI-H226 cells assessed as cell growth at 10 uM after 48 hrs by SRB assay; settings: NCI-H226, 48 h, read-out: Activity; summary of the method: as §1
HOP-92 = test: Cytotoxicity against human HOP92 cells assessed as cell growth at 10 uM after 48 hrs by SRB assay; settings: HOP-92, 48 h, read-out: Activity; summary of the method: as §1
SR = test: Cytotoxicity against human SR cells assessed as cell growth at 10 uM after 48 hrs by SRB assay; settings: read-out: Activity
Summary of the method: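 Leukemia line, NCI-60 single-dose screen at 10^-5 M. Cells are grown in RPMI 1640 with 5% FBS and 2 mM L-glutamine, plated by doubling time, and preincubated 24 h at 37 °C with 5% CO2. After 48 h drug exposure, settled cells are fixed with 80% TCA (final 16%) and stained with SRB. Percent growth is calculated against untreated control and time-zero plates.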

RPMI-8226 = test: Cytotoxicity against human RPMI8226 cells assessed as cell growth at 10 uM after 48 hrs by SRB assay; settings: RPMI-8226, 48 h, read-out: Activity; summary of the method: as §1
K562 = test: Cytotoxicity against human K562 cells assessed as cell growth at 10 uM after 48 hrs by SRB assay; settings: K562, 48 h, read-out: Activity; summary of the method: as §1
HL-60(TB) = test: Cytotoxicity against human HL-60(TB) cells assessed as cell growth at 10 uM after 48 hrs by SRB assay; settings: HL-60, 48 h, read-out: Activity
Summary of the method: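 NCI-60 single-dose screen: cells grown in RPMI 1640 with 5% FBS and 2 mM L-glutamine, plated at 5000–40,000 cells/well, preincubated 24 h at 37 °C, 5% CO2. Compound dissolved in DMSO, tested at 10^-5 M for 48 h. Cells TCA-fixed, sulforhodamine B stained. Growth expressed as percent of untreated control, referenced to time-zero plates.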

CCRF-CEM = test: Cytotoxicity against human CCRF-CEM cells assessed as cell growth at 10 uM after 48 hrs by SRB assay; settings: read-out: Activity; summary of the method: as §1
MDA-MB-468 = test: Cytotoxicity against human MDA-MB-468 cells assessed as cell growth at 10 uM after 48 hrs by SRB assay; settings: MDA-MB-468, 48 h, read-out: Activity; summary of the method: as §1
MCF7 = test: Cytotoxicity against human MCF7 cells assessed as cell growth at 10 uM after 48 hrs by SRB assay; settings: MCF7, 48 h, read-out: Activity; summary of the method: as §1
DU-145 = test: Cytotoxicity against human DU145 cells assessed as cell growth at 10 uM after 48 hrs by SRB assay; settings: DU-145, 48 h, read-out: Activity; summary of the method: as §1
PC-3 = test: Cytotoxicity against human PC3 cells assessed as cell growth at 10 uM after 48 hrs by SRB assay; settings: PC-3, 48 h, read-out: Activity; summary of the method: as §1
[1] = Cytotoxicity against human UO31 cells assessed as cell growth at 10 uM after 48 hrs by SRB assay; settings: UO-31, 48 h, read-out: Activity; summary of the method: as §2
SN12C = test: Cytotoxicity against human SN12C cells assessed as cell growth at 10 uM after 48 hrs by SRB assay; settings: read-out: Activity; summary of the method: as §1
CAKI-1 = test: Cytotoxicity against human CAKI-1 cells assessed as cell growth at 10 uM after 48 hrs by SRB assay; settings: CAKI-1, 48 h, read-out: Activity; summary of the method: as §1
ACHN = test: Cytotoxicity against human ACHN cells assessed as cell growth at 10 uM after 48 hrs by SRB assay; settings: read-out: Activity; summary of the method: as §1
A498 = test: Cytotoxicity against human A498 cells assessed as cell growth at 10 uM after 48 hrs by SRB assay; settings: A498, 48 h, read-out: Activity; summary of the method: as §1
IGROV-1 = test: Cytotoxicity against human IGROV1 cells assessed as cell growth at 10 uM after 48 hrs by SRB assay; settings: IGROV-1, 48 h, read-out: Activity; summary of the method: as §1
UACC-62 = test: Cytotoxicity against human UACC62 cells assessed as cell growth at 10 uM after 48 hrs by SRB assay; settings: UACC-62, 48 h, read-out: Activity; summary of the method: as §2
[2] = Cytotoxicity against human UACC257 cells assessed as cell growth at 10 uM after 48 hrs by SRB assay; settings: UACC-257, 48 h, read-out: Activity; summary of the method: as §2
SK-MEL-5 = test: Cytotoxicity against human SK-MEL-5 cells assessed as cell growth at 10 uM after 48 hrs by SRB assay; settings: SK-MEL-5, 48 h, read-out: Activity; summary of the method: as §1
M14 = test: Cytotoxicity against human M14 cells assessed as cell growth at 10 uM after 48 hrs by SRB assay; settings: M14, 48 h, read-out: Activity; summary of the method: as §1
U-251 = test: Cytotoxicity against human U251 cells assessed as cell growth at 10 uM after 48 hrs by SRB assay; settings: U-251, 48 h, read-out: Activity; summary of the method: as §2

Structure (SMILES) | growth at 10 µM (SF-539) [%] | growth at 10 µM (SF-268) [%] | growth at 10 µM (SW-620) [%] | growth at 10 µM (KM12) [%] | growth at 10 µM (HCT-116) [%] | growth at 10 µM (HCC 2998) [%] | growth at 10 µM (NCI-H522) [%] | growth at 10 µM (NCI-H226) [%] | growth at 10 µM (HOP-92) [%] | growth at 10 µM (SR) [%] | growth at 10 µM (RPMI-8226) [%] | growth at 10 µM (K562) [%] | growth at 10 µM (HL-60(TB)) [%] | growth at 10 µM (CCRF-CEM) [%] | growth at 10 µM (MDA-MB-468) [%] | growth at 10 µM (MCF7) [%] | growth at 10 µM (DU-145) [%] | growth at 10 µM (PC-3) [%] | growth at 10 µM [1] [%] | growth at 10 µM (SN12C) [%] | other results
Cc1cc(C)n(-c2cn3c(-c4ccccc4)csc3n2)n1 | 94 | 98.4 | 102 | 104 | 101 | 105 | 88.4 | 88.3 | 86 | 80.9 | 93 | 76.8 | 105 | 95.4 | 102 | 88.7 | 105 | 88.7 | 59.2 | 96.5 | growth at 10 µM (CAKI-1): 77.4%; growth at 10 µM (ACHN): 83.8%; growth at 10 µM (A498): 111%; growth at 10 µM (IGROV-1): 76.5%; growth at 10 µM (UACC-62): 89.4%; growth at 10 µM [2]: 105%; growth at 10 µM (SK-MEL-5): 94.2%; growth at 10 µM (M14): 95.4%; growth at 10 µM (U-251): 94.7%
Cc1cc(C)n(-c2cn3c(-c4ccc(Cl)cc4)csc3n2)n1 | 104 | 102 | 100 | 99.9 | 89.8 | 102 | 75.3 | 81.5 | 74.7 | 65.8 | 68.2 | 83.1 | 90.2 | 87.8 | 88.5 | 85.1 | 113 | 79.1 | 89.6 | 89 | growth at 10 µM (CAKI-1): 78.6%; growth at 10 µM (ACHN): 91%; growth at 10 µM (A498): 85.7%; growth at 10 µM (IGROV-1): 108%; growth at 10 µM (UACC-62): 86.9%; growth at 10 µM [2]: 104%; growth at 10 µM (SK-MEL-5): 85.5%; growth at 10 µM (M14): 101%; growth at 10 µM (U-251): 87.8%
Cc1ccc(-c2csc3nc(-n4nc(C)cc4C)cn23)cc1 | 109 | 112 | 106 | 108 | 97 | 107 | 91.8 | 94.8 | 78 | 81 | 90.3 | 109 | 106 | 96 | 112 | 89.7 | 116 | 84.7 | 94.4 | 98.1 | growth at 10 µM (CAKI-1): 83.5%; growth at 10 µM (ACHN): 90.7%; growth at 10 µM (A498): 103%; growth at 10 µM (IGROV-1): 107%; growth at 10 µM (UACC-62): 90.5%; growth at 10 µM [2]: 108%; growth at 10 µM (SK-MEL-5): 98.9%; growth at 10 µM (M14): 104%; growth at 10 µM (U-251): 95%
CC1=NN(c2cn3c(-c4ccc(C)cc4)csc3n2)C(=O)C1 | 102 | 111 | 105 | 104 | 94.4 | 103 | 88.9 | 89.7 | 65.5 | 73.3 | 93.6 | 80.5 | 110 | 94 | 102 | 91.8 | 113 | 75.3 | 71.6 | 96.4 | growth at 10 µM (CAKI-1): 84.5%; growth at 10 µM (ACHN): 96.9%; growth at 10 µM (A498): 99.2%; growth at 10 µM (IGROV-1): 101%; growth at 10 µM (UACC-62): 74.1%; growth at 10 µM [2]: 100%; growth at 10 µM (SK-MEL-5): 90%; growth at 10 µM (M14): 99.2%; growth at 10 µM (U-251): 94.1%
CC1=NN(c2cn3c(-c4ccc(Cl)cc4)csc3n2)C(=O)C1 | 94.7 | 96.3 | 99.3 | 105 | 97.1 | 100 | 84.5 | 95.4 | 73.6 | 73.3 | 75.9 | 71.4 | 92.5 | 84.4 | 97.9 | 93.5 | 105 | 79.4 | 80.9 | 90.9 | growth at 10 µM (CAKI-1): 79.3%; growth at 10 µM (ACHN): 89.1%; growth at 10 µM (A498): 74.1%; growth at 10 µM (IGROV-1): 99.3%; growth at 10 µM (UACC-62): 81.9%; growth at 10 µM [2]: 94.9%; growth at 10 µM (SK-MEL-5): 92.4%; growth at 10 µM (M14): 96.2%; growth at 10 µM (U-251): 91.7%
CC1=NN(c2cn3c(-c4ccccc4)csc3n2)C(=O)C1 | 89.7 | 99.3 | 104 | 102 | 96.5 | 97.3 | 89.2 | 101 | 66.5 | 84.5 | 94.2 | 83.4 | 89.2 | 95.9 | 114 | 89.6 | 106 | 77.6 | 59 | 96 | growth at 10 µM (CAKI-1): 79.9%; growth at 10 µM (ACHN): 91.2%; growth at 10 µM (A498): 96.6%; growth at 10 µM (IGROV-1): 88%; growth at 10 µM (UACC-62): 91.1%; growth at 10 µM [2]: 102%; growth at 10 µM (SK-MEL-5): 102%; growth at 10 µM (M14): 100%; growth at 10 µM (U-251): 90.7%
